Source: ChEMBL document CHEMBL3779892, “Increasing the binding affinity of VEGFR-2 inhibitors by extending their hydrophobic interaction with the active site: Design, synthesis and biological evaluation of 1-substituted-4-(4-methoxybenzyl)phthalazine derivatives” (Eur J Med Chem, 2016)

Columns and labels:
Type in all cases: functional
[1] = Growth inhibition of human SNB75 cells at 10 uM after 48 hrs by sulforhodamine B assay; details: SNB-75, 48 h, read-out: GI
Procedure, shortened: (§1)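 Run at NCI on the 60-line panel. Cells grown in RPMI 1640 with 5% FBS and 2 mM L-glutamine, plated at 5000–40,000 cells/well by doubling time, and held 24 h at 37 °C before dosing. Drug (DMSO stock) given at a single final 10 µM in triplicate wells for 48 h. Adherent cells fixed with cold TCA (10% final), suspension cells with 16% TCA. SRB stain read at 515 nm. Percent growth from Tz, C and Ti.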

[2] = system: KM12; assay: Growth inhibition of human KM12 cells at 10 uM after 48 hrs by sulforhodamine B assay; details: KM12, 48 h, read-out: GI; procedure, shortened: as §1
[3] = Growth inhibition of human RPMI8226 cells at 10 uM after 48 hrs by sulforhodamine B assay; details: RPMI-8226, 48 h, read-out: GI; procedure, shortened: as §1
[4] = system: A498; assay: Growth inhibition of human A498 cells at 10 uM after 48 hrs by sulforhodamine B assay; details: A498, 48 h, read-out: GI; procedure, shortened: as §1
[5] = system: 786-0; assay: Growth inhibition of human 786-0 cells at 10 uM after 48 hrs by sulforhodamine B assay; details: 786-0, 48 h, read-out: GI; procedure, shortened: as §1
[6] = Growth inhibition of human PC3 cells at 10 uM after 48 hrs by sulforhodamine B assay; details: PC-3, 48 h, read-out: GI; procedure, shortened: as §1
[7] = Growth inhibition of human DU145 cells at 10 uM after 48 hrs by sulforhodamine B assay; details: DU-145, 48 h, read-out: GI; procedure, shortened: as §1
[8] = Growth inhibition of human HCC2998 cells at 10 uM after 48 hrs by sulforhodamine B assay; details: HCC 2998, 48 h, read-out: GI; procedure, shortened: as §1
[9] = Growth inhibition of human SW620 cells at 10 uM after 48 hrs by sulforhodamine B assay; details: SW-620, 48 h, read-out: GI
Procedure, shortened: (§2)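 NCI-60 panel, adherent cells grown in RPMI 1640 with 5% FBS and 2 mM L-glutamine, plated at 5000–40,000 cells/well and preincubated 24 h at 37 °C, 5% CO2. 10 µM final compound from DMSO stock, triplicate wells, 48 h. Fixed with cold TCA (10% final, 60 min, 4 °C) and stained with 0.4% SRB. Absorbance read at 515 nm; growth calculated against time-zero and control wells.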

[10] = Growth inhibition of human OVCAR3 cells at 10 uM after 48 hrs by sulforhodamine B assay; details: OVCAR-3, 48 h, read-out: GI; procedure, shortened: as §1
[11] = Growth inhibition of human TK10 cells at 10 uM after 48 hrs by sulforhodamine B assay; details: TK-10, 48 h, read-out: GI; procedure, shortened: as §2
[12] = Growth inhibition of human Hs 578T cells at 10 uM after 48 hrs by sulforhodamine B assay; details: read-out: GI; procedure, shortened: as §1
[13] = system: SK-MEL-5; assay: Growth inhibition of human SK-MEL-5 cells at 10 uM after 48 hrs by sulforhodamine B assay; details: SK-MEL-5, 48 h, read-out: GI; procedure, shortened: as §1
[14] = system: MDA-MB-435; assay: Growth inhibition of human MDA-MB-435 cells at 10 uM after 48 hrs by sulforhodamine B assay; details: MDA-MB-435, 48 h, read-out: GI; procedure, shortened: as §1
[15] = Growth inhibition of human MOLT4 cells at 10 uM after 48 hrs by sulforhodamine B assay; details: MOLT-4, 48 h, read-out: GI; procedure, shortened: as §1
[16] = system: SN12C; assay: Growth inhibition of human SN12C cells at 10 uM after 48 hrs by sulforhodamine B assay; details: read-out: GI; procedure, shortened: as §1
[17] = Growth inhibition of human HCT116 cells at 10 uM after 48 hrs by sulforhodamine B assay; details: HCT-116, 48 h, read-out: GI; procedure, shortened: as §1
[18] = system: SR; assay: Growth inhibition of human SR cells at 10 uM after 48 hrs by sulforhodamine B assay; details: read-out: GI
Procedure, shortened: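 NCI-60 screen. Cells were grown in RPMI 1640 with 5% FBS and 2 mM L-glutamine, plated at 5000–40,000 cells/well and held 24 h at 37 °C, 5% CO2. Single 10 µM final dose from DMSO stock, triplicate wells, 48 h. Settled cells were fixed with 80% TCA (16% final) and stained with 0.4% SRB. Dye was solubilized in 10 mM Tris and read at 515 nm. Growth was calculated against time-zero and untreated wells.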

[19] = system: MDA-MB-468; assay: Growth inhibition of human MDA-MB-468 cells at 10 uM after 48 hrs by sulforhodamine B assay; details: MDA-MB-468, 48 h, read-out: GI; procedure, shortened: as §1
[20] = Growth inhibition of human UACC257 cells at 10 uM after 48 hrs by sulforhodamine B assay; details: UACC-257, 48 h, read-out: GI; procedure, shortened: as §2

Structure (SMILES)	inhibition of growth at 10 µM [1]	inhibition of growth at 10 µM [2]	inhibition of growth at 10 µM [3]	inhibition of growth at 10 µM [4]	inhibition of growth at 10 µM [5]	inhibition of growth at 10 µM [6]	inhibition of growth at 10 µM [7]	inhibition of growth at 10 µM [8]	inhibition of growth at 10 µM [9]	inhibition of growth at 10 µM [10]	inhibition of growth at 10 µM [11]	inhibition of growth at 10 µM [12]	inhibition of growth at 10 µM [13]	inhibition of growth at 10 µM [14]	inhibition of growth at 10 µM [15]	inhibition of growth at 10 µM [16]	inhibition of growth at 10 µM [17]	inhibition of growth at 10 µM [18]	inhibition of growth at 10 µM [19]	inhibition of growth at 10 µM [20]
COc1ccc(Cc2nnc(Nc3ccc(NC(=O)Nc4cccc(C(F)(F)F)c4)cc3)c3ccccc23)cc1	31%	36%	42%	< 30%	41%	36%	< 30%	< 30%	< 30%	< 30%	< 30%	34%	< 30%	< 30%	37%	< 30%	42%	34%	< 30%	< 30%
COc1ccc(Cc2nnc(Nc3ccc(OC)cc3)c3ccccc23)cc1	< 30%	< 30%	< 30%	47%	< 30%	< 30%	< 30%	< 30%	< 30%	< 30%	< 30%	< 30%	< 30%	< 30%	31%	34%	34%	34%	< 30%	< 30%
COc1ccc(Cc2nnc(Nc3ccc(NC(=O)Nc4ccc(C#N)cc4)cc3)c3ccccc23)cc1	57%	37%	95%	54%	83%	41%	< 30%	< 30%	< 30%	< 30%	< 30%	105%	< 33%	< 30%	56%	< 30%	44%	43%	< 30%	< 30%
COc1ccc(Cc2nnc(Nc3ccc(NC(=O)Nc4ccc(Cl)cc4)cc3)c3ccccc23)cc1	49%	39%	75%	32%	58%	31%	< 30%	< 30%	< 30%	< 30%	< 30%	75%	< 30%	< 30%	44%	< 30%	42%	40%	< 30%	< 30%
COc1ccc(Cc2nnc(Nc3ccc(NC(=O)Nc4ccccc4Cl)cc3)c3ccccc23)cc1	< 30%	< 30%	33%	44%	41%	< 30%	< 30%	< 30%	< 30%	< 30%	< 30%	< 30%	< 30%	< 30%	< 30%	< 30%	< 30%	< 30%	< 30%	< 30%
